TDP2 inh = blocks human TDP2 phosphodiesterase activity; O95551; recombinant TDP2, T5PNP hydrolysis, p-nitrophenol absorbance 415 nm; inhibition, % at 12.8 µM; actives 0.34% (n = 370,000); AID 720702;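 active means inhibition above the mean of all tested compounds plus 3 SD, set per campaign, cut at about 25% in these data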
Target sequence (O95551 whole entry, looked up): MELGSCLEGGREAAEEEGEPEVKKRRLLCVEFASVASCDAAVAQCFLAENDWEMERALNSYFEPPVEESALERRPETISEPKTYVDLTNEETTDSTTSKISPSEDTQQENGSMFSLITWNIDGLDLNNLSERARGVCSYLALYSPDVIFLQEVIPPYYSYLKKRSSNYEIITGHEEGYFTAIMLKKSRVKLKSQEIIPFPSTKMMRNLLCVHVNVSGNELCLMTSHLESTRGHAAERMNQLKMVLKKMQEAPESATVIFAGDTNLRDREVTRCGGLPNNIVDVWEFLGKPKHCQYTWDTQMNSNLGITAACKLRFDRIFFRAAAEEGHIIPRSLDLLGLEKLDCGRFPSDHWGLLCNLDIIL
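Assay system: recombinant human TDP2 / Reagent: T5PNP substrate at 5 mM, a TopII-DNA adduct mimic / Measured by: epi absorbance from released p-nitrophenol / Evaluation: % inhibition relative to enzyme-containing and enzyme-free wells / Control set: enzyme-free and DMSO wells / Replicates: each compound tested once, singlicate / Schedule: enzyme reaction with compound for 2 h at 37 °C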
CTSL1 counter = cathepsin L1 inhibition, PFM18AAP counter-screen; AID 1906; actives 0.49% (n = 300,000); inhibition, % at 5.96 µM; recombinant F. hepatica cathepsin L1, Z-Leu-Arg-MCA fluorescence;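 active means inhibition above the mean of all tested compounds plus 3 SD, set per screening campaign, cut at about 17% in these data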
PAD4 inh = inhibitors of human PAD4; Q9UM07; inhibition, % at 6.36 µM; AID 485272; actives 0.41% (n = 330,000); recombinant PAD4, RCA probe fluorescence polarization;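 active means percent inhibition above a cutoff equal to the mean of all tested compounds plus 3 SD, cut at about 15% in these data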
GSTO1 counter = blocks human GSTO1 in RBBP9 counter-screen; P78417; recombinant GSTO1, activity-based probe fluorescence polarization; inhibition, % at 5.96 µM; actives 1.1% (n = 300,000);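 active means inhibition above the campaign mean inhibition plus 3 SD, cut at about 35% in these data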
PRMT1 FP inh = PRMT1 (human) inhibition, primary screen; Q99873; recombinant PRMT1, activity-based probe fluorescence polarization; inhibition, % at 2.79 µM; actives 1.3% (n = 370,000);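 active means inhibition above about 21% made by adding two undisclosed values, limit read from the data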
Target sequence (Q99873 whole entry, looked up): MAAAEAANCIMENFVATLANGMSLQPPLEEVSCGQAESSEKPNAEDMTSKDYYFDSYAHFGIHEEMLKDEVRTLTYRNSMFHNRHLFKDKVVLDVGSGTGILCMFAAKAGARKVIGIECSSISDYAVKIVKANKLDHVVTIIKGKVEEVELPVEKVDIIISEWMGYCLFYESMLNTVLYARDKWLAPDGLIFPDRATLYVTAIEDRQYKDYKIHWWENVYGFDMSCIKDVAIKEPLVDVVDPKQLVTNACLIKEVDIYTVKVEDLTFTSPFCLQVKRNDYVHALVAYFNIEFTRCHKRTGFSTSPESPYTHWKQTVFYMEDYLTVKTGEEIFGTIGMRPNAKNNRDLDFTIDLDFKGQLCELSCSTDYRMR
TDP2 inh conf = confirmation of human TDP2 inhibitors. recombinant human TDP2, absorbance read-out. actives 22% (n = 1,100). shares compounds with TDP2 inh. inhibition, % at 12.8 µM. AID 743263; in the data active means inhibition above about 25%
Of the large screens only hits and unclear results are named; the others gave an inactive call (follow-up assays come after a bar, where shown). The list is not random: actives were taken first. Their share in the collection is about 2.5%.

Cc1nc(NC(=O)COc2ccccc2)sc1C(=O)Nc1cccc(Cl)c1	TDP2 inh 27.2 | TDP2 inh conf inactive
CCOC(=O)c1cc2c(=Cc3ccc(N(C)C)cc3)c3ccccc3n2[n+]1C	TDP2 inh 51.6 (no result: CTSL1 counter, PAD4 inh, GSTO1 counter) | TDP2 inh conf 56.2
COc1ccc(-c2cc(-c3nnc(SCC(=O)N4CCOCC4)n3N)[nH]n2)cc1	none (no result: CTSL1 counter, PAD4 inh, GSTO1 counter)
CC(C)(C)c1ccc(C(=O)NCCCNC(=O)c2ccco2)cc1	TDP2 inh 27.6 | TDP2 inh conf inactive
COc1ccc(Cn2cc(CN3[C@@H](Cc4ccccc4)COc4cc(Br)ccc4S3(=O)=O)nn2)cc1	none (no result: CTSL1 counter, PAD4 inh, GSTO1 counter)
Cc1cccc(S(=O)(=O)c2c(N)n(Cc3ccco3)c3nc4ccccc4nc23)c1	none
Cn1c(O)c(N=NC(=S)Nc2ccccc2F)c2cc(S(=O)(=O)N3CCOCC3)ccc21	none (no result: CTSL1 counter, PAD4 inh, GSTO1 counter)
COc1ccc(OCc2cc(-c3ccc(Cl)cc3)no2)cc1	none
CC1=NN(c2ccc(S(=O)(=O)O)cc2C)C(=O)C1	TDP2 inh 33.9 | TDP2 inh conf 37.6
CC(C)c1cccc(C(C)C)c1NC(=O)CNCC(O)c1ccccc1 (centres undefined)	TDP2 inh 25.6 | TDP2 inh conf inactive
CCCN1CCN(C(=O)c2ccc(F)c(S(=O)(=O)N3CCOCC3)c2)CC1	TDP2 inh 38.8 (no result: CTSL1 counter, GSTO1 counter) | TDP2 inh conf inactive
O=[N+]([O-])c1ccc(Oc2ccc(-c3nnco3)cc2)c(Cl)c1	TDP2 inh 46.5 | TDP2 inh conf inactive
O=C(Nc1ccc2c(c1)OCO2)OC1CCC12CCCCC2 (centres undefined)	none (no result: CTSL1 counter, PAD4 inh, GSTO1 counter)
Cc1ccsc1C(=O)NNC(=O)c1ccc(NS(=O)(=O)c2cccs2)cc1	none
COC(=O)[C@]12C[C@H](CC(=O)NCc3ccccc3)C(=O)N(Cc3cccc4ccccc34)C1=C[C@H](C(C)(C)C)O[C@@H]2C	none (no result: CTSL1 counter, PAD4 inh, GSTO1 counter)
Cc1ccc(CN2CCSCC2)cc1	TDP2 inh 26.0 | TDP2 inh conf inactive
COc1cccc(N2CC(NS(=O)(=O)c3cccnc3)CC2=O)c1 (centres undefined)	TDP2 inh 28.7 | TDP2 inh conf inactive
CC(CN1CCN(Cc2ccccc2)CC1)c1ccccc1 (centres undefined)	TDP2 inh 25.6 | TDP2 inh conf inactive
Cc1[nH]n(-c2ccccc2)c(=O)c1C(C[N+](=O)[O-])c1ccc(F)cc1 (centres undefined)	TDP2 inh 37.6, GSTO1 counter 58.9 | TDP2 inh conf inactive
COc1ccc(NC(=O)c2cc(-c3ccc(C)c(C)c3O)n[nH]2)cc1Cl	TDP2 inh 74.8 | TDP2 inh conf inactive
CCOC(=O)[C@]12CCCC3=C1N(CCC3)C(=O)[C@@H](CC(=O)NCCC(C)C)C2	none (no result: CTSL1 counter, PAD4 inh, GSTO1 counter)
O=C(NC1CCCCN(Cc2ccc(Cl)cc2)C1=O)c1ccccn1 (centres undefined)	none (no result: CTSL1 counter, PAD4 inh, GSTO1 counter)
CN(/C(=N/S(=O)(=O)c1cccs1)c1ccccc1)c1ccccc1	none
C[C@@H]1C[C@H](O)CCCCCC(=O)Cc2cc(O)cc(O)c2C(=O)O1	none (no result: CTSL1 counter, PAD4 inh, GSTO1 counter)
CC(C)C(=O)Nc1nnc(SCC(=O)NC2CCCC2)s1	TDP2 inh 33.1 | TDP2 inh conf inactive
CCOC(=O)[C@]12CCCC=C1N(Cc1ccc(OC)cc1)C(=O)[C@@H]2CC(=O)NCc1cccc2ccccc12	none (no result: CTSL1 counter, PAD4 inh, GSTO1 counter)
COc1cc(CCC(=O)Nc2nccs2)cc(OC)c1OC	TDP2 inh 28.6 | TDP2 inh conf inactive
CCN(CC)CCCN1C(=O)C2C(C(=O)Nc3ccc(C(C)C)cc3)C3C=CC2(O3)C1C(=O)NC1CCCCC1 (centres undefined)	TDP2 inh 26.7 | TDP2 inh conf inactive
CCOC(=O)c1c(C)oc2c1c(C=NCC1CCCO1)c(O)c1ccccc12 (centres undefined)	TDP2 inh 28.8 (no result: CTSL1 counter, PAD4 inh, GSTO1 counter) | TDP2 inh conf inactive
N#Cc1ccc(OC[C@@H](O)CN2CCC(C(O)(c3ccccc3)c3ccccc3)CC2)cc1F	none (no result: CTSL1 counter, PAD4 inh, GSTO1 counter)
CCOC(=O)C1CCN(c2cc3c(cc2NC(=O)c2ccccc2Br)n(C)c(=O)n3C)CC1	TDP2 inh 25.8 | TDP2 inh conf inactive
Cc1nnc(SCC(=O)N(C)Cc2ccccc2)[nH]c1=O	TDP2 inh 43.4 | TDP2 inh conf inactive
CCOC(=O)c1cc2c(ccn2C)n1Cc1ccccc1C	TDP2 inh 26.0 | TDP2 inh conf inactive
Cc1ccc(S(=O)(=O)N2CCC(C(=O)NCCCN3CCOCC3)CC2)cc1C	TDP2 inh 30.4 | TDP2 inh conf inactive
O=S1(=O)c2ccc(N3CCSCC3)cc2Oc2ccccc2CN1Cc1cn(Cc2ccc(F)cc2)nn1	none (no result: CTSL1 counter, PAD4 inh, GSTO1 counter)
COc1cccc(NC(=O)c2cc(-c3ccc(C)o3)nc3ccccc23)c1	none
Cc1ccc(C(=O)C2=C(O)C(=O)N(Cc3ccco3)C2c2cccc(Cl)c2)o1 (centres undefined)	none
COc1ccc(N2CCN(CC(=O)N3c4ccccc4CC3C)CC2)cc1 (centres undefined)	TDP2 inh 25.7 | TDP2 inh conf inactive
Cc1cc(NC(=O)c2ccccc2)n(-c2nc3ccccc3[nH]2)n1	none
COC(=O)[C@]12C[C@H](CC(=O)NCc3cccs3)C(=O)N(Cc3ccc(Cl)cc3Cl)C1=C[C@H](C(C)(C)C)O[C@@H]2C	none (no result: CTSL1 counter, PAD4 inh, GSTO1 counter)
NS(=O)(=O)c1ccc(CCNC(=O)C2COc3ccccc3O2)cc1 (centres undefined)	none (no result: CTSL1 counter, PAD4 inh, GSTO1 counter)
CCN(CC(=O)Nc1ccccc1OC)C(=O)CSCC(=O)Nc1cccc(C)c1	none (no result: CTSL1 counter, PAD4 inh, GSTO1 counter)
CCOC(=O)C1=C(CSc2nc3c(cc2C#N)CN(C)CC3)OC(N)=C(C#N)C1c1ccc(Cl)cc1 (centres undefined)	none
CC1=CC2(O)OCCN(CCO)C2=CC1=O (centres undefined)	TDP2 inh 32.5 | TDP2 inh conf inactive
N/C(=N\N=Cc1ccc2c(c1)OCO2)NN=Cc1ccc2c(c1)OCO2	TDP2 inh 44.0 (no result: CTSL1 counter, PAD4 inh, GSTO1 counter) | TDP2 inh conf inactive
CCc1c(-c2cccc(Cl)c2)ncn1CCc1ccccc1OC	none (no result: CTSL1 counter, PAD4 inh, GSTO1 counter)
O=S(=O)(c1ccc(S(=O)(=O)N2CCC(O)CC2)cc1)N1CCCC1	TDP2 inh 24.9 | TDP2 inh conf inactive
CN(Cc1ccccc1)C(=O)OCc1cn(Cc2ccccc2)nn1	none (no result: CTSL1 counter, PAD4 inh, GSTO1 counter)
COc1ccc(C2CC(c3cccs3)=NN2S(C)(=O)=O)cc1 (centres undefined)	none
S=c1nc(-c2cccc(Cl)c2)[nH][nH]1	none
O=C(CC1C=CCC1)OCCN1CCN(C2CN(Cc3cn(Cc4ccccc4Cl)nn3)S(=O)(=O)C2)CC1 (centres undefined)	none (no result: CTSL1 counter, PAD4 inh, GSTO1 counter)
O=C(NCc1ccc(F)cc1)C1CC(=O)N(Cc2ccco2)C1 (centres undefined)	TDP2 inh 25.2 | TDP2 inh conf inactive
N#Cc1cc2ccc(N3CCOCC3)cc2cc1C#N	TDP2 inh 68.7 | TDP2 inh conf inactive
COc1ccc(C(=O)CSc2nc(SC)ns2)cc1OC	none
CCCCC(=O)Nc1nnc(SCC(=O)NC2CC2)s1	TDP2 inh 39.1 | TDP2 inh conf inactive
C=CCSc1nnc(COc2ccc(=O)n(-c3ccccc3)n2)n1CC	TDP2 inh 24.6 | TDP2 inh conf inactive

Screens from PubChem BioAssay.
